This is an account of results in PMC4159695 (Molecular Microbiology, 2014).

One may read the Kd as the free concentration of one partner at which half of the binding sites on the other are occupied at equilibrium, for simple one-to-one binding.

Experiment [1] has as its target T1, N‐terminal PAS domain from XC_2579 (Tk 4, residues 1 to 165) (Xanthomonas campestris pv. campestris, UniProt Q8PA41).
T1 sequence (Q8PA41 14-178): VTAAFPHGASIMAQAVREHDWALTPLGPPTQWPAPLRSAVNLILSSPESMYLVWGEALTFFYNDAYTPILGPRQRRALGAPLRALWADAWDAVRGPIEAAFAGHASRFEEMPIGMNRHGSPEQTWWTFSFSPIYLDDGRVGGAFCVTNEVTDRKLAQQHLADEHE
Put plainly: Isothermal titration calorimetry of DSF and structural analogues binding to Tk 4. The note with it: ITC; for △H: change in enthalpy upon binding; for △S (cal mol^−1 per degree): change in entropy upon binding. The method, boiled down: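 His6-tagged XC_2579 PAS domain construct (Tk 4) expressed in E. coli BL21(DE3) with 0.25 mM IPTG at 37°C for 1 h. Purified by Ni2+ affinity; tag cleaved with HRV 3C protease. Heats corrected against buffer control; one-site fit for Kd, ΔH, ΔS. Repeated at least twice.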
(In general: Isothermal titration calorimetry measures the heat released or taken up as one component is titrated into another.)

For experiment [2], the target named is T2, Tk 1 (XC_2579 N‐terminal amino acid residues 1 to 360) (Xanthomonas campestris pv. campestris, UniProt Q8PA41).
T2 sequence (Q8PA41 14-373): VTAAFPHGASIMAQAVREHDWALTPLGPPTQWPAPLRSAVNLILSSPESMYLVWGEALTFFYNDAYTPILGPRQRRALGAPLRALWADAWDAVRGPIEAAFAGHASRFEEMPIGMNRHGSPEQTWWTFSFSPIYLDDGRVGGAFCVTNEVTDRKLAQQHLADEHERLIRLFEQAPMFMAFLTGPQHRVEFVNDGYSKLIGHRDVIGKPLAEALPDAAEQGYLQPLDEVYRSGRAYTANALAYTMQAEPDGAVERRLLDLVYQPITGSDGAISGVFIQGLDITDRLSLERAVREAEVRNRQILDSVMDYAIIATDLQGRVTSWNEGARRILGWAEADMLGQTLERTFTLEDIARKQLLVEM
Put plainly: Isothermal titration calorimetry of DSF binding to truncation Tk 1. As to conditions: ITC, Tk 1, in words.

Experiment [3] concerns Tk2 (XC_2579 amino acid residues 530–955). Nature of the experiment: Isothermal titration calorimetry of DSF binding to truncation Tk 2. Details: species or system Xanthomonas campestris pv. campestris. As to conditions: ITC, Tk2, in words.
Experiment [4] concerns the target T3, full‐length XC_2579 protein (RpfS) (Xanthomonas campestris pv. campestris, UniProt Q8PA41).
T3 sequence (Q8PA41 14-968): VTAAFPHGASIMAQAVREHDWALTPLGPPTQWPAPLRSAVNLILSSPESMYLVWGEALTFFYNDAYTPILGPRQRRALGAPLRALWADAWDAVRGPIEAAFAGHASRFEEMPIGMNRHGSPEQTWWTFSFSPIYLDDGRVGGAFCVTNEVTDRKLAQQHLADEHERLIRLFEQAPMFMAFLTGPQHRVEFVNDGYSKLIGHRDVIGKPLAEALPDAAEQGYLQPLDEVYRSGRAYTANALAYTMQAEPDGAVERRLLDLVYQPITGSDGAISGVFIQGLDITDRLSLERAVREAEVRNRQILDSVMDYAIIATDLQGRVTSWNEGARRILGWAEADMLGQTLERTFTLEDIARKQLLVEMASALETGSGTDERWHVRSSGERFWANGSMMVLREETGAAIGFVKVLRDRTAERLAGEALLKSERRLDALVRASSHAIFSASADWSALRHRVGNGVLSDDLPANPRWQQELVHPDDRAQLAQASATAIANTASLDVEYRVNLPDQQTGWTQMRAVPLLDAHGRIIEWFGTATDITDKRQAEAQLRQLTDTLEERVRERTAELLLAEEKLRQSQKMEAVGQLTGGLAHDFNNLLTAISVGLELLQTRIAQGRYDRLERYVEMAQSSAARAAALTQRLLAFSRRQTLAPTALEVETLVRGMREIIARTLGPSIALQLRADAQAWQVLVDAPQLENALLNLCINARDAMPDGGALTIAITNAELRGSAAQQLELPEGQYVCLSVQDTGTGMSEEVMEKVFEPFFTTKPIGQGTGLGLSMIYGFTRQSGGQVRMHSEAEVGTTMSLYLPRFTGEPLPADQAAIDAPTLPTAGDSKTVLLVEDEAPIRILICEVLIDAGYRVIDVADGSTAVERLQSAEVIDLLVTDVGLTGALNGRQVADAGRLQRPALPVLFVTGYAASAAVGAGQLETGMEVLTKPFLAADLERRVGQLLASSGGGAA
Put plainly: Isothermal titration calorimetry of DSF binding to full-length XC_2579.

A further experiment concerns XC_0107 gfp fusion. Put plainly: XC_0107 gfp reporter fusion expression induced by DSF. The experiment is classed as cell-based, Xanthomonas campestris. As to conditions: rpfFC strain carrying reporter; 50 μM synthetic DSF, 14 h. On the technique in general: Differential scanning fluorimetry follows unfolding on heating by fluorescence.
For experiment [5], the target named is T4, Tk 3 (XC_2579 amino residues 1 to 240) (Xanthomonas campestris pv. campestris, UniProt Q8PA41).
T4 sequence (Q8PA41 14-253): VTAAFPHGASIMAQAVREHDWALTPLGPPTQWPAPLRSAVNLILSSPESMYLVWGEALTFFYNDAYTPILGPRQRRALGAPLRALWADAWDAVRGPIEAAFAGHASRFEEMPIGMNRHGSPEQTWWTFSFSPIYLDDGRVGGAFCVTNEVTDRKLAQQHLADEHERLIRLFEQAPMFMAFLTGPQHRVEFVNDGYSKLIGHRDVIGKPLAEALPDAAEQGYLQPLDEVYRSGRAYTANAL
Put plainly: Isothermal titration calorimetry of DSF binding to truncation Tk 3. As to conditions: ITC, Tk 3, in words.

Experiment [6] has as its system PAS domain of Mycobacterium tuberculosis Rv1364c. As to conditions: ref King‐Scott et al., 2011, cited from earlier work; for binding to PAS domain: in words.
The mark [7] stands for this setting: Kd (M), Tk 4, higher concentrations of analogues used to estimate Kd.

Each structure is given as a SMILES string.

In the case of `CC(C)CCCCCCCCCC(=O)O` [11‐methyl‐dodecanoic acid], the equilibrium dissociation constant (Kd) is 0.0069 M in experiment [1] (setting [7]) and above 0.001 M in experiment [1] (Kd, Tk 4).

For `CCCCCCCCC/C=C\C(=O)O` [cis‐2‐dodecenoic acid (BDSF), cis‐2‐dodecenoic acid], in experiment [1] (Tk 4), the “△H” value is -1.21 kcal/mol and the “△S (cal mol^−1 per degree)” value amounted to 58.05 cal mol^−1 per degree. Moreover, the Kd in experiment [1] (setting [7]) is 7.1e-06 M. Also, the Kd in experiment [1] (Kd, Tk 4, PBS buffer at 25°C) worked out at 7e-06 M.

As for `CC(C)CCCCCCC/C=C\C(=O)O` [DSF, cis‐11‐methyl‐2‐dodecenoic acid], the DSF binding result is “bound DSF with high affinity” in experiment [2]; “no binding was detected” in experiment [3]; “High affinity DSF binding” in experiment [1] (Tk 4, in words); “High affinity DSF binding” in experiment [5]. Besides, the “△H” value in experiment [1] (Tk 4) was -1.60 kcal/mol. For the same molecule, the “△S (cal mol^−1 per degree)” value in experiment [1] (Tk 4) is on record as 59.73 cal mol^−1 per degree. Besides, binding in experiment [4] was put at a Kd of 1.4 µM. Moreover, in the experiment on XC_0107 gfp fusion, the “expression of GFP (XC_0107 gfp reporter)” value is listed as “activated”.

For the molecule `CCCCCCCC/C=C\CCCCCCCC(=O)O` [oleic acid], in experiment [6], the “binding to PAS domain” value was “bind”.

`CCCCCCCCCCCCCCCC(=O)O` [palmitic acid]: the “affinity relative to palmitoleic acid (times lower)” value in experiment [6] is 100 times.

In the case of `CCCCCC/C=C\CCCCCCCC(=O)O` [Palmitoleic acid], the “binding to PAS domain” value in experiment [6] is on record as “bind”.

Take `CCCCCCCCCCCC(=O)O` [Dodecanoic acid]: the equilibrium dissociation constant (Kd) was 0.0149 M in experiment [1] (setting [7]) and above 0.001 M in experiment [1] (Kd, Tk 4).

Turning to `CC(C)CCCCCCC/C=C/C(=O)O` [trans‐11‐methyl‐2‐dodecenoic acid], the Kd was 0.00113 M in experiment [1] (setting [7]) and above 0.001 M in experiment [1] (Kd, Tk 4).
